{"data": "Published values of several laboratories", "medium": "plasma", "note": "Protocols differ between the studies behind these lines."}
{"SMILES": "C=CC(=O)N1CCC([C@@H]2CCNc3c(C(N)=O)c(-c4ccc(Oc5ccccc5)cc4)nn32)CC1", "species": "Sprague-Dawley rat", "route": "oral", "dose": "16 mg/kg", "quantity": "MRT(0-t)", "result": "3.81 h"}
{"SMILES": "C=CC(=O)N1CCC[C@@H](n2nc(-c3ccc(Oc4ccccc4)cc3)c3c(N)ncnc32)C1", "species": "male Wistar rat", "route": "oral", "dose": "40 mg/kg", "quantity": "MRT", "result": "4.55 h"}
{"SMILES": "C[C@H]1Oc2cc(cnc2N)-c2c(nn(C)c2C#N)CN(C)C(=O)c2ccc(F)cc21", "species": "male Sprague-Dawley rat", "route": "oral", "dose": "50 mg/kg", "setting": "single dose", "quantity": "MRT(0-inf)", "result": "25 h"}
{"SMILES": "Nc1ccn([C@@H]2O[C@H](CO)[C@@H](O)C2(F)F)c(=O)n1", "species": "male Sprague-Dawley rat", "route": "intraperitoneal", "dose": "5 mg/kg", "quantity": "MRT(0-inf)", "result": "0.88 h"}
{"SMILES": "C[C@H]1[C@@H](O)O[C@@H]2O[C@@]3(C)CC[C@H]4[C@H](C)CC[C@@H]1[C@@]24OO3", "species": "male Sprague-Dawley rat", "route": "oral", "dose": "10 mg/kg", "quantity": "MRT(0-inf)", "result": "2.97 h"}
{"SMILES": "Cn1c(=O)c2[nH]cnc2n(C)c1=O", "species": "male Sprague-Dawley rat", "route": "intravenous", "dose": "11.25 mg/kg", "quantity": "MRT(0-inf)", "result": "6.51 h"}
{"SMILES": "COc1cc(-c2cc(C(C)=O)n3ccccc23)c(OC)cc1Cn1ccnc1", "species": "male Sprague-Dawley rat", "route": "oral", "dose": "5 mg/kg", "quantity": "MRT(0-t)", "result": "1.73 h"}
{"SMILES": "CONC(=O)c1cccc2c1cc(C)n2-c1nc2c(c(NCc3ccccc3)n1)CCCN2", "species": "male Sprague-Dawley rat", "route": "oral", "dose": "10 mg/kg", "setting": "single dose", "quantity": "MRT", "result": "1.55 h"}
{"SMILES": "COc1nc(-c2cccc(-c3ccccc3)c2C)ccc1CNCCNC(=O)CCCCCCCCCCC(=O)N1CCN(CCNC(=O)c2cc3c(=O)n4cccc(C)c4nc3n(CCc3cccs3)c2=N)CC1", "species": "male Sprague-Dawley rat", "route": "intraperitoneal", "dose": "4 mg/kg", "quantity": "MRT(0-t)", "result": "7.1 h"}
{"SMILES": "O=C1CCC(N2Cc3cc(C4CCN(Cc5ccccc5)CC4)ccc3C2=O)C(=O)N1 (stereo not shown)", "species": "male Sprague-Dawley rat", "route": "oral", "dose": "3 mg/kg", "quantity": "MRT(0-inf)", "result": "3.28 h"}
